Compound activity (PubChem)
S1P4 antagonist – human S1P4 receptor antagonism | 220,000 compounds, 0.26% hits | inhibition, % at 4.98 µM | O95977 | S1P4-expressing cells, antagonist mode, reporter read-out; in the data active = inhibition above about 29%;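 also: 0% = wells stimulated with agonist and 100% = vehicle wells without agonist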
Target sequence (O95977 whole entry, looked up): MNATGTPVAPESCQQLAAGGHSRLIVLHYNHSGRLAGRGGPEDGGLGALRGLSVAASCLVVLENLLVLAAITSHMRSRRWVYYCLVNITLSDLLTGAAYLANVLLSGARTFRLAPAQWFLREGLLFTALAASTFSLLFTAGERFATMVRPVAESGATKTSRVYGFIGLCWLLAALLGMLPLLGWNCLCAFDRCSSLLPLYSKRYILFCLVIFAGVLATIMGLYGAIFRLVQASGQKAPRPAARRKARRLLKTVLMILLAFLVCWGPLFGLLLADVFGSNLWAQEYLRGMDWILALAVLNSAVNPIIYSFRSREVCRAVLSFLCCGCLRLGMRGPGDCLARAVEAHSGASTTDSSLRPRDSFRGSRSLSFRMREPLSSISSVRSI
NPY-Y1 antag – blocks the human neuropeptide Y Y1 receptor; 200,000 compounds, 1% hits; inhibition, % at 3.6 µM; P25929; HEK293-CNG Y1 cells, membrane potential fluorescence; NPY at EC95, then isoproterenol; AID 1040;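 active = inhibition above the campaign mean inhibition of all tested compounds plus 3 SD, cut at about 20% in these data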;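 also: 0% = DMSO wells given NPY plus isoproterenol and 100% = isoproterenol alone without NPY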
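Test system – HEK293 Y1/CNG channel cell line · Also added – NPY agonist 25 nM, then isoproterenol 1 µM plus Ro 20-1724 25 µM · Compound dosing – one concentration, 3.6 µM, in 0.4% DMSO · Schedule – compound incubation 1 h at room temperature, readout 45 min post-stimulation · Technique – fluorescence, membrane potential probe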
NPY Y2 blocker – antagonists of human neuropeptide Y receptor Y2; P49146; NPY-Y2 expressing cells, antagonist mode; inhibition, % at 2.7 µM; 140,000 compounds, 0.99% hits; AID 793; in the data active = inhibition above about 17%;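 also: 0% = vehicle with agonist challenge and 100% = reference antagonist with challenge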
NPY1 pot ag – potentiators or agonists of human neuropeptide Y receptor Y1. 220,000 compounds, 0.37% hits. NPY-Y1 expressing cells, potentiator/agonist activation. AID 1304. activation, % at 3.6 µM; in the data active = activation above about 33%, passing the limit was not always enough;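 also: cells stimulated with NPY at EC10 then isoproterenol at EC100; 0% = low agonist plus stimulus and 100% = saturating agonist plus stimulus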
S1P4 agonist – human S1P4 receptor agonism. S1P4-expressing cell line, agonist reporter assay. activation, % at 4.98 µM. O95977. 220,000 compounds, 0.35% hits; in the data active = activation above about 11%;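 also: 0% = DMSO vehicle and 100% = reference agonist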
NPY2 pot ag – potentiators or agonists of human neuropeptide Y receptor Y2. P49146. cells expressing NPY-Y2, potentiator/agonist read-out. activation, % at 3.6 µM. 220,000 compounds, 0.45% hits. AID 1359; in the data active = activation above about 27%;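 also: cells stimulated with NPY near EC25 plus isoproterenol at EC100; 0% = vehicle plus submaximal agonist and 100% = vehicle plus saturating agonist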
The depositor's hits bear a star; x = not tested or not shown. The list is not random: actives were taken first. Their share in the collection is about 2.4%.

SMILES	S1P4 antagonist	NPY-Y1 antag	NPY Y2 blocker	NPY1 pot ag	S1P4 agonist	NPY2 pot ag
COCCn1c(=O)[nH]c2cc(C(=O)NCC3CCCO3)ccc2c1=O (configuration not stated)	-1	-2	-1	74*	0	12
O=[N+]([O-])c1cc(Cl)ccc1-c1nc(-c2ccccc2)no1	-24	7	6	2	1	5
CC(C(=O)NC(=O)NC1CCCCC1)N1CCN(c2ccccn2)CC1 (configuration not stated)	-1	3	1	5	0	14
CCOc1ccccc1Cn1c(=O)oc2ccc(C)cc21	-8	19	8	-24	2	-13
Cc1ccccc1OCC(=O)Nc1cc(Cl)ccc1Oc1ccccc1	-1	1	6	3	1	3
Cn1cc([N+](=O)[O-])c(C(=O)Nc2cc(Oc3cccnc3)cc([N+](=O)[O-])c2)n1	31*	10	0	-5	-5	-10
CC(C)C(=O)N1CCN(c2ccccc2NC(=O)Cc2ccc(Cl)cc2)CC1	-4	44*	20*	-6	1	-6
Cn1cccc/c1=N\c1cccc[n+]1C	-5	x	x	10	0	8
CCOc1ccc(/C=N/NC(=O)C(=O)NCc2ccco2)cc1	-12	-1	3	-6	-1	18
Cc1ccc(SCc2[nH]nc3c2C(c2ccco2)C(C#N)=C(N)O3)cc1 (configuration not stated)	2	106*	127*	-25	2	-15
CN1CCN(C2=CC3=CC(=C(C#N)C#N)CCC3CC2)CC1 (configuration not stated)	-9	-7	x	5	2	0
Cc1ccnc(NC(=O)CCC2CCCCC2)c1	-1	23*	20*	-8	1	-10
CCOC(=O)C1(Cc2ccccc2C(F)(F)F)CCN(C2CCCC2)CC1	4	19	x	-3	0	-8
O=C(CN1C(=O)c2cccc3cccc1c23)N1CCN(c2cccc(Cl)c2)CC1	-29	-4	3	-13	0	-4
COc1ccc(Nc2c([N+](=O)[O-])ccc3c2=NC2(CCCCC2)N=3)cc1	-11	-15	x	44*	-1	38*
Cc1cccc(OCc2nnc(SCC(=O)N(C(C)C)C(C)C)n2Cc2ccco2)c1C	-16	5	2	-29	1	-9
Cc1nc(CSc2nc3[nH]ncc3c(=O)n2-c2ccccc2)cs1	-33	2	5	-4	0	-11
COc1ccc(OC)c(NC(=O)CN(c2ccc(C(C)C)cc2)S(=O)(=O)c2c(C)noc2C)c1	-4	8	11	-20	-6	-16
O=C1NC(c2ccccc2OC(F)F)Oc2ccccc21 (configuration not stated)	-15	-6	x	46*	0	56*
Cc1ccc(NC(=S)N/N=C/c2c(Cl)cccc2Cl)c(C)c1	-5	9	12	-37	0	-3
CN1CCN(S(=O)(=O)c2ccc3[nH]c(=O)oc3c2)CC1	2	1	-1	-42	1	-11
FC(F)(F)c1cnc(Sc2nc3nccc(-c4ccc(Cl)cc4)n3n2)c(Cl)c1	-6	7	3	-14	0	-4
COc1ccccc1OCCn1c(=O)n(C)c2ccccc21	-6	5	x	2	2	1
COc1ccccc1-c1cc(C(F)(F)F)nc(S(=O)(=O)CCCC(=O)Nc2cccnc2Cl)n1	50*	5	x	-24	-1	-17
Cc1ccc(N=C2NC(=O)/C(=C/c3cccn3C)S2)cc1C	-1	x	x	10	1	-12
SMILES	S1P4 antagonist	NPY-Y1 antag	NPY Y2 blocker	NPY1 pot ag	S1P4 agonist	NPY2 pot ag
CCc1ccc(C(=O)NC(C(=O)O)C(C)C)cc1 (configuration not stated)	-3	10	2	-27	-1	-32
O=C(O)Cn1ccc2ccccc21	-12	x	x	3	0	-7
O=C(COc1ccc(Br)cc1)Nc1ccc([N+](=O)[O-])cn1	-3	21*	12	-17	1	-1
Cc1cc2c(OCC(O)CN3CCCC3)cccc2[nH]1 (configuration not stated)	-33	-18	x	110*	1	100*
O=C(O)c1cc(/C=C/c2ccc(N3CCOCC3)c([N+](=O)[O-])c2)nc2ccccc12	5	x	x	53*	0	78*
CCOCCCNC(=O)C(c1ccc(Cl)cc1)N1CCC2(CC1)OCCO2 (configuration not stated)	-12	4	7	32*	1	36*
Fc1ccc(C2CCCCN2Cc2nc(CC3CC3)no2)cc1 (configuration not stated)	-11	1	x	8	2	6
Oc1ccc(Oc2ccc3c(C(F)(F)F)cc(C(F)(F)F)nc3n2)cc1	0	-7	0	40*	-1	49*
CN(C)CCNC(=O)c1ccc2c(c1)N(Cc1ccc(F)cc1)CCS2	-21	-8	5	75*	-2	65*
O=C(c1ccc(F)cc1)c1ccc(N2CCCC2)cc1	6	21*	3	-6	0	-8
N#Cc1c(N2CCCCC2)nc(N2CCCCC2)c2c1CCN(Cc1ccccc1)C2	-6	23*	25*	-33	-2	-4
CCOc1ccccc1NC(=O)Cn1nnc(C(=O)NCCc2ccc(OC)c(OC)c2)c1N	-22	-5	x	28	1	7
Cc1ccc(OCc2nc(C#N)c(N3CCN(Cc4ccccc4)CC3)o2)cc1	-11	23*	41*	-34	-1	-34
COc1cccc(N2C(=O)/C(=C\c3cccs3)NC2=S)c1	-6	-3	x	48*	1	69*
CC(=O)NC1C(=O)N(CCc2ccccc2)c2ccccc21 (configuration not stated)	1	-4	1	-9	1	5
CC1(C)SC(=S)N(/N=C/c2ccc(O)cc2)C1N(O)C(=O)Nc1ccc([N+](=O)[O-])cc1 (configuration not stated)	-12	-17	-5	38	0	33*
COc1ccc(Br)cc1/C=C/C(=O)Nc1c(C)cccc1C	95*	3	3	6	1	-8
Cc1[nH]c2ccccc2c1/C=N/Nc1ccccc1[N+](=O)[O-]	-11	-29	x	107*	0	101*
Cc1ccc(-c2c(C(=O)N(C)Cc3ccccc3)oc(=O)c3ccccc23)cc1	-15	35*	34*	-29	0	-20
c1nc(N2CCN(Cc3ccc4c(c3)OCO4)CC2)c2[nH]cnc2n1	1	4	5	57*	0	101*
Cn1c(CCC(=O)Nc2ccc(N3CCOCC3)cc2)nc(=O)c2ccccc21	20	3	2	13	0	0
S=c1nc(-c2ccccc2)n(Cc2cccnc2)c2c1CCCC2	17	x	x	19	0	-1
CCN1CCN(CC(O)COCC2COc3ccccc3O2)CC1 (configuration not stated)	-10	-3	x	25	3	4
c1ccc2c(c1)nnn2-c1ncnc2sc3c(c12)CCCC3	-9	8	6	-18	1	-23
